This is an account of results in ChEMBL document CHEMBL1127542, “Inhibitors of acyl-CoA:cholesterol O-acyl transferase (ACAT) as hypocholesterolemic agents. 8. Incorporation of amide or amine functionalities into a series of disubstituted ureas and carbamates. Effects on ACAT inhibition in vitro and efficacy in vivo” (J Med Chem, 1994).

Active and inactive are the calls of the source. The calls are words filed in the database; no cut-off is given here. A value given as a limit tells only on which side of the number the result lay.

Assay [1] has as its target Sterol O-acyltransferase 1 (Oryctolagus cuniculus). Kind of assay: In vitro inhibition of rabbit intestinal acyl coenzyme A:cholesterol acyltransferase using [1-14C]oleolyl-CoA.
For assay [2], the system named is Rattus norvegicus. The experiment in a line: Percent change in total cholesterol in cholic acid (0.5%)-cholesterol (1.5%)-peanut oil (5.5%)-fed rats (50 mg/kg was administered as the standard dose); No change. Format: functional, organism-based. The procedure, abridged: (§1)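 Acute screen: rats given a single gavage dose, 50 mg/kg standard unless noted, suspended in carboxymethylcellulose plus Tween-20 in water, then a single high-fat, high-cholesterol meal (0.5% cholic acid, 1.5% cholesterol, 5.5% peanut oil). Overnight rise in plasma total cholesterol measured as % change versus control. Stomachs checked for food. ANOVA with Fisher's multiple range test, p<0.05.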

The subject of assay [3] is Rattus norvegicus. Kind of assay: The compound at a dose of 50 mg/kg is evaluated for percent change in High Density Lipoprotein (HDl) level in chronic cholesterol fed rat screen. Format: functional. The procedure, abridged: (§2)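 Chronic model: rats fed the high-fat, high-cholesterol diet for 14 days. In the second week, 50 mg/kg given daily by gavage in carboxymethylcellulose/Tween-20 aqueous vehicle. Plasma HDL and non-HDL cholesterol expressed as % change versus control. Body-weight gain monitored. ANOVA with Fisher's multiple range test, p<0.05.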

The subject of assay [4] is Rattus norvegicus. Kind of assay: The compound at a dose of 50 mg/kg is evaluated for percent change in NON-High Density Lipoprotein level in chronic cholesterol fed rat screen. Format: functional. The method in brief: as §2
For assay [5], the species on record is Rattus norvegicus. The experiment in a line: Percent change in total cholesterol in cholic acid (0.5%)-cholesterol (1.5%)-peanut oil (5.5%)-fed rats. Format: functional. The method in brief:
as §1

In assay [6] the test system is Rattus norvegicus. Kind of assay: The compound at a dose of 50 mg/kg is evaluated for percent change in Non-High Density Lipoprotein level in chronic cholesterol fed rat screen. Format: functional. The method in brief: as §2
For assay [7], the system named is Rattus norvegicus. The experiment in a line: The compound at a dose of 50 mg/kg is evaluated for percent change in High Density Lipoprotein (HDL) level in chronic cholesterol fed rat screen. Format: functional. The method in brief: as §2
Assay [8] deals with Rattus norvegicus. Kind of assay: The compound at a dose of 50 mg/kg is evaluated for percent change in High Density Lipoprotein (HDl) level in chronic cholesterol fed rat screen; No change. Also noted: dose 50 mg/kg. The assay is classed as functional, organism-based. The procedure, abridged: as §2
The target of assay [9] is T1, Sterol O-acyltransferase 1 (Rattus norvegicus, UniProt O70536).
T1 sequence (O70536 whole entry): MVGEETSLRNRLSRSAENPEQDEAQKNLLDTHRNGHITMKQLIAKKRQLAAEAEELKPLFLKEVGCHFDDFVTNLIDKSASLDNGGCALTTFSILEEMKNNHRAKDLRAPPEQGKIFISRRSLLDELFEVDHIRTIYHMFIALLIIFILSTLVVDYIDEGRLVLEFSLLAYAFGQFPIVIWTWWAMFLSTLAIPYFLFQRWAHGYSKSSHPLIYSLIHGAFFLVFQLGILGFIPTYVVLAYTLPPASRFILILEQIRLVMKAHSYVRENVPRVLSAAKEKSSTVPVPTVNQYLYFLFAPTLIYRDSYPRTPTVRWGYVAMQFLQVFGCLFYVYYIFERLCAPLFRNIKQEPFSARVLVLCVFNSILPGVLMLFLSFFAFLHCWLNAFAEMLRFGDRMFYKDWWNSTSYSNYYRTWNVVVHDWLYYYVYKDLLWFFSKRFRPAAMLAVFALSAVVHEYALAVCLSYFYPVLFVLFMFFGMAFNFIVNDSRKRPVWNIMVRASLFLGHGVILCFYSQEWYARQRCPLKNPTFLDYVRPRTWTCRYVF
The experiment in a line: In vitro inhibition of rat intestinal acyl coenzyme A:cholesterol acyltransferase using [1-14C]oleolyl-CoA.

What is called IC50 is the concentration needed to halve the response being measured. For the compound `COCCCCCC(=O)NC(CNC(=O)Nc1c(C(C)C)cccc1C(C)C)c1ccccc1` (stereo not given), 380 nM corresponded to half-maximal inhibition in [1] (IC50). Besides, in the assay on Rattus norvegicus [2], the Change entry was “inactive”.
`CC(C)c1cccc(C(C)C)c1NC(=O)NCC(NCc1ccccc1O)c1ccccc1` (single isomer, unassigned; (-)): the values for the Change in the assay with Rattus norvegicus [3], with Rattus norvegicus [4] and in the assay listed under Rattus norvegicus [5] were 40%, 3% and -50%, respectively. Also, the IC50 in [1] worked out at 120 nM.
Regarding `CCCCCCCCCCCCCCCCNC(CNC(=O)Nc1c(C(C)C)cccc1C(C)C)c1ccccc1` (racemic), in assay [1], half-maximal inhibition (IC50) was put at 120 nM. In addition, in the assay on Rattus norvegicus [2], the Change result was “inactive”.
Compound `CCCCCCC(=O)NC(CNC(=O)Nc1c(C(C)C)cccc1C(C)C)c1ccccc1` (stereo not given) gave an IC50 in [1] of 150 nM. In addition, the Change entry in the assay with Rattus norvegicus [2] is “inactive”.
`CCOC(=O)N1CCN(CCCCCC(=O)NC(CNC(=O)Nc2c(C(C)C)cccc2C(C)C)c2ccccc2)CC1` (stereo not given) yielded an IC50 in [1] of 2800 nM. For the same compound, the Change result with Rattus norvegicus [2] is “inactive”.
On to `CC(=O)NC(CNC(=O)Nc1c(C(C)C)cccc1C(C)C)c1ccccc1` (stereo not given), for which the IC50 in assay [1] was 2500 nM. Also, in the assay on Rattus norvegicus [2], the Change result was “inactive”.
For `CC(C)c1cccc(C(C)C)c1NC(=O)NCC(NC(=O)CCCCCN)c1ccccc1` (stereo not given), in that order: > 5000 nM and “inactive”.
For `CCCCCCC(=O)NCC(CNC(=O)Nc1c(C(C)C)cccc1C(C)C)c1ccccc1` (stereo not given), in that order: 650 nM and “inactive”.
`CCCCCCCCCCCCNC(CNC(=O)Nc1c(C(C)C)cccc1C(C)C)c1ccccc1` (racemic): the results for the Change in the assay with Rattus norvegicus [6], with Rattus norvegicus [3] and in the assay filed under Rattus norvegicus [5] were 27%, 29% and -45%, respectively. Moreover, the IC50 in assay [1] turned out to be 45 nM.
Consider `CC(C)c1cccc(C(C)C)c1NC(=O)NCC(NC(=O)CCCCCN(C)C)c1ccccc1` (stereo not given), for which the IC50 in [1] was found to be 4200 nM. The Change result with Rattus norvegicus [2] is “inactive”.
Regarding `CC(C)c1cccc(C(C)C)c1NC(=O)NCC1(c2ccc(N(C)C)cc2)CCCC1` [NEVANIMIBE], the Change was -62% with Rattus norvegicus [6] and 200% with Rattus norvegicus [7].
In the case of `CC(C)c1cccc(C(C)C)c1NC(=O)NCC(NC(=O)c1cccc[n+]1[O-])c1ccccc1` (stereo not given), the Change with Rattus norvegicus [6] is -31%; in the assay on Rattus norvegicus [3] it was 70%; in the assay filed under Rattus norvegicus [5], -44%. This compound displayed a 50% inhibitory concentration (IC50) in assay [1] of 130 nM.
On to `CCCCCCCCCCCCNCC(CNC(=O)Nc1c(C(C)C)cccc1C(C)C)c1ccccc1` (racemic), for which the Change entry in the assay with Rattus norvegicus [8] was “inactive”. For the same compound, the IC50 in assay [1] worked out at 110 nM. In addition, the Change in the assay filed under Rattus norvegicus [5] was -54%.
In turn, `CC(C)c1cccc(C(C)C)c1NC(=O)NCC(NC(=O)c1ccccc1)c1ccccc1` (stereo not given) showed an IC50 in [1] of 530 nM. Also, in the assay on Rattus norvegicus [2], the Change result was “inactive”.
Taken in the same sequence, the figures for `CCCCCCCCCCCC(=O)NCC(CNC(=O)Nc1c(C(C)C)cccc1C(C)C)c1ccccc1` (stereo not given) were 79 nM and “inactive”.
Take `CC(C)c1cccc(C(C)C)c1NC(=O)NCC(NC(=O)c1c(Cl)cccc1Cl)c1ccccc1` (stereo not given): the IC50 in assay [1] came to 1200 nM. Also, the Change entry with Rattus norvegicus [2] is “inactive”.
`CC(C)=CCCC(C)CC(=O)NC(CNC(=O)Nc1c(C(C)C)cccc1C(C)C)c1ccccc1` (stereo not given): inhibition in [1] was half-maximal at 400 nM (IC50). Moreover, the Change entry in the assay on Rattus norvegicus [2] was “inactive”.
Taken in the same sequence, the figures for `CC(C)c1cccc(C(C)C)c1NC(=O)NCC(CNC(=O)c1ccccc1)c1ccccc1` (stereo not given) were 1900 nM and “inactive”.
For `COC(=O)CCCCC(=O)NC(CNC(=O)Nc1c(C(C)C)cccc1C(C)C)c1ccccc1` (stereo not given), in that order: 2600 nM and “inactive”.
Taken in the same sequence, the figures for `CCCCCCCCCCCCCCCC(=O)NC(CNC(=O)Nc1c(C(C)C)cccc1C(C)C)c1ccccc1` (stereo not given) were 81 nM and “inactive”.
On to `CC(C)c1cccc(C(C)C)c1NC(=O)NCC(NC(=O)CCCCCN(CCO)CCO)c1ccccc1` (stereo not given), for which, in assay [1], half-maximal inhibition (IC50) was put at 2800 nM. The Change in the assay filed under Rattus norvegicus [5] is recorded as -4%.
For the compound `CC(C)c1cccc(C(C)C)c1NC(=O)NCC(NCc1ccccc1)c1ccccc1` (racemic), half-maximal inhibition in assay [1] (IC50) was put at 51 nM. Further, the Change in the assay filed under Rattus norvegicus [5] is on record as -36%.
Taken in the same sequence, the figures for `CCCC(CCC)(CNC(=O)Nc1c(C(C)C)cccc1C(C)C)NC(=O)c1ccc(OC)cc1` were 90 nM and -25%.
`COc1ccc(CNC(CNC(=O)Nc2c(C(C)C)cccc2C(C)C)c2ccccc2)cc1` (racemic) gave a half-inhibitory concentration (IC50) in assay [1] of 48 nM. In addition, the Change in the assay listed under Rattus norvegicus [5] is on record as -54%.
For `COc1ccc(CNC(CNC(=O)Nc2c(C(C)C)cccc2C(C)C)C(C)C)cc1` (single isomer, unassigned; (-)), in that order: 80 nM and -41%.
For `CCCCCCCNC(CNC(=O)Nc1c(C(C)C)cccc1C(C)C)c1ccccc1` (racemic), in that order: 110 nM and -25%.
Taken in the same sequence, the figures for `CCCCC(=O)NCC(CNC(=O)Nc1c(C(C)C)cccc1C(C)C)c1ccccc1` (stereo not given) were 610 nM and -6%.
For the compound `CC(C)c1cccc(C(C)C)c1NC(=O)NCC(NC(=O)c1ccc2ccccc2[n+]1[O-])c1ccccc1` (stereo not given), the IC50 in assay [1] is 150 nM. The Change in the assay listed under Rattus norvegicus [5] was -21%.
Consider `CC(C)c1cccc(C(C)C)c1NC(=O)NCC(NCc1ccc(CN(C)C)cc1)c1ccccc1` (single isomer, unassigned; (-)), for which, in the assay listed under Rattus norvegicus [5], the Change is reported as -57%. In assay [9], the IC50 was 170 nM.
On to `CC(C)c1cccc(C(C)C)c1NC(=O)NCC1(c2ccccc2)CCCC1`, for which the Change in the assay with Rattus norvegicus [6] was -7%; in the assay with Rattus norvegicus [3], -12%; in the assay listed under Rattus norvegicus [5], -38%. The same compound displayed an IC50 in assay [1] of 17 nM.
In turn, `CC(C)c1cccc(C(C)C)c1NC(=O)NCC(NCc1ccco1)c1ccccc1` (single isomer, unassigned; (-)) had an IC50 in [1] of 48 nM. In addition, the Change in the assay listed under Rattus norvegicus [5] was -18%.
Consider `CC(C)c1cccc(C(C)C)c1OC(=O)NCC(NC(=O)OC(C)(C)C)c1ccccc1` (single isomer, unassigned; (-)), for which the IC50 in assay [1] is 430 nM. In addition, the Change in the assay filed under Rattus norvegicus [5] was 20%.
In the case of `CC(C)c1cccc(C(C)C)c1NC(=O)NCC(NC(=O)c1ccc2ccccc2n1)c1ccccc1` (stereo not given), half-maximal inhibition in assay [1] (IC50) was put at 150 nM. The Change in the assay listed under Rattus norvegicus [5] is reported as -31%.
